Measurements reported in ChEMBL document CHEMBL4813921, “Optimization of WZ4003 as NUAK inhibitors against human colorectal cancer” (Eur J Med Chem, 2021).
Calls of active or inactive are those of the source.

Tests used:
[1] = system: HCT-116; assay: Induction of cell cycle arrest in human HCT-116 cells assessed as reduction in accumulation at S phase at 10 uM measured after 48 hrs by PI/RNaseA staining based flow cytometry assay; format: functional
[2] = system: HCT-116; assay: Antiproliferative activity against human HCT-116 cells assessed as reduction in cell viability at 10 uM measured after 1 to 5 days by MTT assay relative to control; format: functional, cell-based; conditions: time 1-5 day
Summary of the method: (§1)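 MTT viability read daily over 1–5 days of exposure to 10 μM compound; mean ± SD, n = 3.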

[3] = system: U2OS; assay: Induction of cell cycle arrest in human U2OS cells assessed as reduction in accumulation at S phase at 10 uM measured after 48 hrs by PI/RNaseA staining based flow cytometry assay; format: functional
[4] = system: U2OS; assay: Induction of apoptosis in human U2OS cells assessed as viable cells at 10 uM measured after 48 hrs by Annexin V-FITC/PI staining based flow cytometry method (reference value: 95.5%); format: functional; conditions: read-out: Activity
[5] = system: U2OS; assay: Induction of apoptosis in human U2OS cells assessed as early apoptotic cells at 10 uM measured after 48 hrs by Annexin V-FITC/PI staining based flow cytometry method (reference value: 2.8%); format: functional
[6] = system: U2OS; assay: Inhibition of colony formation in human U2OS cells measured after 14 days by crystal violet staining based microcopic analysis; format: functional, cell-based; conditions: dose 0.5-2 µM, time 14.0 day
Summary of the method: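 Clonogenic assay with 14-day exposure to a range of compound concentrations; colonies stained with crystal violet and imaged by microscopy; compared with untreated cells.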

[7] = Toxicity against BALB/c-nu/nu mouse xenografted with human SW480 cells assessed as morphological changes in spleen at 10 to 20 mg/kg, ip administered every 2 days for 18 days by H and E staining based analysis; format: organism-based; conditions: in vivo, 432 h, dose 10-20 mg/kg, time 18 day
Summary of the method: (§2)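 After 18 days of ip dosing every two days in SW480-xenografted nude mice, heart, liver, spleen, lung and kidney harvested, sectioned, HE-stained, examined at ×400.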

[8] = target: T1, NUAK family SNF1-like kinase 1 (Homo sapiens) (UniProt O60285); assay: Inhibition of NUAK1 (unknown origin) at 10 uM using CHKtide as substrate in presence of ATP measured after 60 mins by ADP-Glo assay
T1 sequence (whole entry): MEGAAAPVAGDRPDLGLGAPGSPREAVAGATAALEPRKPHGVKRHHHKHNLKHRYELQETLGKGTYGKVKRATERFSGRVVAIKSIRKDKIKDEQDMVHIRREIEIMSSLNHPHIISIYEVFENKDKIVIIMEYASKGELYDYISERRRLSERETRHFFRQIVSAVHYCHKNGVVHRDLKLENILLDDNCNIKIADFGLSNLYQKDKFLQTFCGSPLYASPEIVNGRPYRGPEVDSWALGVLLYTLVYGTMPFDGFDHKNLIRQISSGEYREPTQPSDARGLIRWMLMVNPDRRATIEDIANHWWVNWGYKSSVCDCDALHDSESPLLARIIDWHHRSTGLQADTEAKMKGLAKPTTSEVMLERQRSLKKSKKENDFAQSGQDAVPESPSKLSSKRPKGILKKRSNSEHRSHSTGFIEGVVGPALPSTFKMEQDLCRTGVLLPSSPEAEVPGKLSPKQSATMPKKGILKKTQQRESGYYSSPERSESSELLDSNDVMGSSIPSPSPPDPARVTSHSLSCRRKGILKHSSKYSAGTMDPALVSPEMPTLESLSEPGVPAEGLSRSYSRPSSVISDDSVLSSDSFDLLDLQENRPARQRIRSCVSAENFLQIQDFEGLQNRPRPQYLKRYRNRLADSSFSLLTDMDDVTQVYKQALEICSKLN

[9] = Toxicity against BALB/c-nu/nu mouse xenografted with human SW480 cells assessed as morphological changes in kidney at 10 to 20 mg/kg, ip administered every 2 days for 18 days by H and E staining based analysis; format: organism-based; conditions: in vivo, 432 h, dose 10-20 mg/kg, time 18 day; summary of the method: as §2
[10] = system: U2OS; assay: Induction of cell cycle arrest in human U2OS cells assessed as increase in accumulation at G2/M phase at 10 uM measured after 48 hrs by PI/RNaseA staining based flow cytometry assay; format: functional
[11] = system: U2OS; assay: Antiproliferative activity against human U2OS cells at 2.5 to 10 uM measured after 48 hrs by EdU staining based assay; format: functional, cell-based; conditions: dose 2.5-10 µM
Summary of the method: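 Cells exposed to a range of compound concentrations for 48 h, then EdU click-chemistry staining with DAPI counterstain. Confocal high-content imaging; DAPI-positive nuclei counted as total and EdU-positive as proliferating.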

[12] = system: SW480; assay: Antitumour activity against human SW480 cells xenografted in Balb/c-nu/nu mouse assessed as reduction in Ki67 expression in tumor at 10 mg/kg, ip administered every 2 days for 18 days by immunohistochemical assay; format: functional, organism-based; conditions: time 18.0 day
Summary of the method: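 SW480 xenografts in nude mice (n = 6 per group) treated ip every two days for 18 days. Excised tumours sectioned for HE and Ki67 staining, examined at ×400.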

[13] = system: SW480; assay: Antitumour activity against human SW480 cells xenografted in Balb/c-nu/nu mouse assessed as inhibition of tumour volume at 10 to 20 mg/kg, ip administered every 2 days for 18 days; format: functional, organism-based; conditions: dose 10-20 mg/kg, time 18.0 day
Summary of the method: (§3)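 SW480 xenografts in nude mice, randomized at 100 mm3 tumour volume into four groups of six. Dosed ip at 10 or 20 mg/kg every two days for 18 days, with vehicle group. Tumour volume and body weight recorded every two days; tumours weighed at end; means ± SD (n = 6).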

[14] = Toxicity against BALB/c-nu/nu mouse xenografted with human SW480 cells assessed as morphological changes in lung at 10 to 20 mg/kg, ip administered every 2 days for 18 days by H and E staining based analysis; format: organism-based; conditions: in vivo, 432 h, dose 10-20 mg/kg, time 18 day; summary of the method: as §2
[15] = system: HCT-116; assay: Induction of apoptosis in human HCT-116 cells assessed as late apoptotic cells at 10 uM measured after 48 hrs by Annexin V-FITC/PI staining based flow cytometry method (reference value: 1.6%); format: functional
[16] = system: SW480; assay: Antitumour activity against human SW480 cells xenografted in Balb/c-nu/nu mouse assessed as reduction in tumor weight at 10 to 20 mg/kg, ip administered every 2 days for 18 days; format: functional, organism-based; conditions: dose 10-20 mg/kg, time 18.0 day; summary of the method: as §3
[17] = system: SW480; assay: Antiproliferative activity against human SW480 cells assessed as reduction in cell viability at 10 uM measured after 1 to 5 days by MTT assay relative to control; format: functional, cell-based; conditions: time 1-5 day; summary of the method: as §1
[18] = system: HCT-116; assay: Induction of cell cycle arrest in human HCT-116 cells assessed as increase in accumulation at G2/M phase at 10 uM measured after 48 hrs by PI/RNaseA staining based flow cytometry assay; format: functional
[19] = system: SW480; assay: Induction of apoptosis in human SW480 cells assessed as early apoptotic cells at 10 uM measured after 48 hrs by Annexin V-FITC/PI staining based flow cytometry method (reference value: 2.6%); format: functional
[20] = Toxicity against BALB/c-nu/nu mouse xenografted with human SW480 cells assessed as morphological changes in liver at 10 to 20 mg/kg, ip administered every 2 days for 18 days by H and E staining based analysis; format: organism-based; conditions: in vivo, 432 h, dose 10-20 mg/kg, time 18 day; summary of the method: as §2
[21] = system: SW480; assay: Induction of cell cycle arrest in human SW480 cells assessed as increase in accumulation at G2/M phase at 10 uM measured after 48 hrs by PI/RNaseaA staining based flow cytometry assay; format: functional

CCC(=O)Nc1cccc(Oc2nc(Nc3ccc(N4CCN(C)CC4)cc3)ncc2Cl)c1
92.9%: inhibition [8]
12.9%: Activity [5]
81.6%: viability at 10 µM [4]
16.2%: Activity [19]
Non-Toxic: Activity [7] | Activity [9] | Activity [14] | Activity [20]
10%: Activity [15]
active: Activity [1] | Activity [2] | Activity [3] | inhibition [6] Dose-Dependent Effect | Activity [10] | Activity [11] | Activity [12] | Activity [13] | Activity [16] | Activity [17] | Activity [18] | Activity [21]
